From ChEMBL document CHEMBL4118110, “The identification of inhibitory compounds of Rickettsia prowazekii methionine aminopeptidase for antibacterial applications” (Bioorg Med Chem Lett, 2018)

Key:
[1] = Solubility of the compound; format: physicochemical
[2] = (§1) Inhibition of Rickettsia prowazekii N-terminal His6-tagged methionine aminopeptidase 1 expressed in Escherichia coli DLB3 Rosetta cells using Met-AMC as substrate preincubated for 1 hr followed by 30 mins incubation after substrate addition measured after 90 mins in presence of MnCl2 by fluorescence assay
How it was run: (§2)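 Recombinant R. prowazekii MetAP with Mn(II) as the metal cofactor. Met-AMC substrate; release of free AMC is followed by fluorescence (excitation 360 nm, emission 460 nm). Activity is the slope of fluorescence versus time, compared with an uninhibited control.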

[3] = as §1, with “cells at 10 uM” for “cells”, “assay relative to control” for “assay”; how it was run: as §2

SMILES	solubility [1]	IC50 [2]	inhibition [3]
O=C(O)c1cc(-c2ccc(Cl)cc2)n[nH]1	Insoluble	–	–
Cc1csc(-c2ccccn2)n1	–	1.1 µM	85 to 89%
O=C(O)c1cc(-c2ccccc2)on1	–	1.4 µM	80 to 82%
CCCCn1cnc2sc(C(=O)O)c(C)c2c1=O	–	3.1 µM	46 to 54%
NCc1nnnn1-c1cccc(Br)c1	Insoluble	–	–
C=CCNC(=O)c1cc(-c2ccccn2)nc2ccccc12	Insoluble	–	–
O=C(O)c1cc2ccc(F)cc2oc1=O	–	8.3 µM	23 to 78%
CC(=O)Nc1ccc(C(=O)CSc2nnc(N)[nH]2)cc1	–	10 µM	89%
Cc1ccc(C(=O)CSc2nnc(C)[nH]2)c(C)c1	–	0.4 µM	54 to 68%
CCCNC(=O)c1cc(-c2ccccn2)nc2ccccc12	Insoluble	–	–
CNS(=O)(=O)c1ccc(C(=O)O)o1	–	0.27 µM	43 to 91%
Nc1nnc(SCc2cccc3ccccc23)[nH]1	–	5 µM	74 to 83%
COc1ccc2c(C)c(C(=O)O)[nH]c2c1	–	3.7 µM	28 to 80%
